Measurements pooled from the literature.
Lines come from different studies, so protocols differ.
VIPR1: Vasoactive intestinal polypeptide receptor 1 (VIPR1, Homo sapiens, UniProt P32241)
MAOA: Amine oxidase [flavin-containing] A (MAOA, Homo sapiens, UniProt P21397)
ADRA1A: Alpha-1A adrenergic receptor (ADRA1A, Homo sapiens, UniProt P35348)
PRMT3: Protein arginine N-methyltransferase 3 (PRMT3, Homo sapiens, UniProt O60678)
LDHA: L-lactate dehydrogenase A chain (LDHA, Homo sapiens, UniProt P00338)
Rps6ka1: Ribosomal protein S6 kinase alpha-1 (Rps6ka1, Rattus norvegicus, UniProt Q63531)

COc1cc(NC(C)=O)c(Cl)cc1C(=O)Nc1nccs1  inhibition (VIPR1; cell-free assay; 10 µM): -13.5%
CN(C)C1CCN(CC#Cc2nn(C3CCCC3)c3nc(NCc4ccccc4)ncc23)C1 (centres unmarked)  inhibition (Serine/threonine-protein kinase MARK2 (MARK2, Homo sapiens, UniProt Q7KZI7); enzyme activity, inhibitor, FRET; 0.1 µM): 4%
O=C(c1ccc(Cl)cc1)N(Cc1ccccc1)C1CCCCC1  inhibition (Kappa-type opioid receptor (Oprk1, Rattus norvegicus, UniProt P34975); ligand displacement, radioligand; 10 µM): 82%
N#Cc1ccc(NC(=O)c2ccc(Cl)cc2)cc1  inhibition (MAOA; enzyme activity, inhibitor; 1 µM, 20 min): 72%
CCN(CC)c1ccc(C2Nc3ccc(C(=O)c4ccccc4)cc3NC3=C2C(=O)CC(C)(C)C3)cc1 (centres unmarked)  inhibition (ADRA1A; ligand displacement, radioligand; 10 µM): 17%
Oc1cccc(Nc2nc(-c3ccc(F)cc3F)cs2)c1  inhibition (Translocator protein (Tspo, Rattus norvegicus, UniProt P16257); ligand displacement, radioligand; 10 µM): 63%
O=C(Nc1ccc(OC(F)(F)F)cc1)c1ccccc1  inhibition (MAOA; enzyme activity, inhibitor; 1 µM, 20 min): 24%
N=C(NCCCSC[C@H]1O[C@@H](n2cnc3c(NCCCc4ccccc4)ncnc32)[C@H](O)[C@@H]1O)NCCc1ccccc1  inhibition (PRMT3; enzyme activity, inhibitor, fluorescence; 10 µM): 1.64%
COc1ccc(/C=C/C(=O)N2CCc3ccccc3C2)cc1OC  inhibition (MAOA; enzyme activity, inhibitor, fluorescence; 62.5 µM): 11.3%
COC(=O)CN=c1scc(-c2ccccc2)n1-c1ccccc1[N+](=O)[O-]  inhibition (LDHA; enzyme activity, inhibitor, fluorescence; 100 µM, pH 7.2): 53%
N=C(NCCCO)NCCCSC[C@H]1O[C@@H](n2cnc3c(NCCCc4ccccc4)ncnc32)[C@H](O)[C@@H]1O  inhibition (PRMT3; enzyme activity, inhibitor, fluorescence; 10 µM): 7.1%
O=C(Nc1cccc(Cl)c1)c1cc(Cl)ccc1O  inhibition (MAOA; enzyme activity, inhibitor; 1 µM, 20 min): 15%
N=C(NCCCSC[C@H]1O[C@@H](n2cnc3c(NCCCc4ccccc4)ncnc32)[C@H](O)[C@@H]1O)NC1CCC1  inhibition (PRMT3; enzyme activity, inhibitor, fluorescence; 10 µM): -37.6%
N#Cc1cc(Cn2c(N3CCCC3)nc3ccccc32)ccc1F  inhibition (ADRA1A; ligand displacement; 10 µM): -11.7%
CC[C@H](C)[C@H](NC(=O)[C@H](CCC(N)=O)NC(=O)[C@H](CC(C)C)NC(=O)[C@H](CCSC)NC(=O)[C@H](CCCCN)NC(=O)[C@H](CO)NC(=O)[C@H](CO)NC(=O)[C@H](CCSC)NC(=O)[C@H](CC(C)C)NC(=O)[C@H](CC(N)=O)NC(=O)[C@@H](NC(=O)[C@@H](NC(=O)[C@H](CO)NC(=O)[C@H](CC(C)C)NC(=O)[C@H](CS)NC(=O)[C@H](CCCNC(=N)N)NC(=O)[C@H](CC(=O)O)NC(=O)[C@H](Cc1c[nH]c2ccccc12)NC(=O)[C@H](Cc1ccccc1)NC(=O)[C@H](C)NC(=O)[C@H](CCC(=O)O)NC(=O)[C@@H](N)CCCCN)C(C)C)[C@@H](C)CC)C(=O)N[C@@H](CC(N)=O)C(=O)N[C@@H](C)C(=O)O  inhibition (Cyclin-dependent kinase 5, with p25 (CDK5, Homo sapiens, UniProt Q00535); enzyme activity, inhibitor, radiometric; 500 µM): 72%
O=C(Nc1ccc([N+](=O)[O-])cc1Cl)c1ccc2c(c1)OCO2  inhibition (MAOA; enzyme activity, inhibitor; 1 µM, 20 min): 9%
N=C(NCCCN)NCCCSC[C@H]1O[C@@H](n2cnc3c(NCCCc4ccccc4)ncnc32)[C@H](O)[C@@H]1O  inhibition (PRMT3; enzyme activity, inhibitor, fluorescence; 10 µM): 1.09%
COc1ccc(CN[C@@H]2C[C@@H](c3ccc(Cl)c(Cl)c3)c3ccccc32)cc1 (relative stereo)  inhibition (Glutathione reductase, mitochondrial (GSR, Homo sapiens, UniProt P00390); enzyme activity, inhibitor; 25 µM): < 12%
CC1=C(C(=O)Nc2ccc([N+](=O)[O-])cc2Cl)Cc2ccccc21  inhibition (MAOA; enzyme activity, inhibitor; 1 µM, 20 min): -3%
CNC(=O)c1cc(Oc2ccc(NC(=O)Nc3ccc(Cl)c(C(F)(F)F)c3)cc2)ccn1  inhibition (Rps6ka1; enzyme activity, inhibitor; 0.3 µM): 11%
COC(=O)CN=c1scc(-c2ccccc2)n1-c1ccc(Cl)cc1  inhibition (LDHA; enzyme activity, inhibitor, fluorescence; 100 µM, pH 7.2): 41%
O=C1N=C(N2CCCCN2)S/C1=C\c1ccc(F)cc1O  inhibition (VIPR1; ligand displacement, radioligand; 10 µM): 11%
O=C(OC(C(F)(F)F)C(F)(F)F)N1CCC(CCn2nnc3ccccc32)CC1  inhibition (Fatty-acid amide hydrolase 1 (Faah, Rattus norvegicus, UniProt P97612); enzyme activity, inhibitor; 10 µM): 47%
O=C(Nc1cc(F)ccc1[N+](=O)[O-])c1cc(Cl)ccc1O  inhibition (MAOA; enzyme activity, inhibitor; 1 µM, 20 min): 8%
CN1CC(Oc2cnc(C#N)cc2-c2ccn3nc(NC(=O)C4CC4)cc3c2)C1  inhibition (Cyclin-dependent kinase-like 4 (CDKL4, Homo sapiens, UniProt Q5MAI5); enzyme activity, inhibitor; 1 µM): -9%
Cc1ccc(C(=O)Nc2ccc([N+](=O)[O-])cc2C(F)(F)F)cc1  inhibition (MAOA; enzyme activity, inhibitor; 1 µM, 20 min): 10%
CCCCNC(=N)NCCCSC[C@H]1O[C@@H](n2cnc3c(NCCCc4ccccc4)ncnc32)[C@H](O)[C@@H]1O  inhibition (PRMT3; enzyme activity, inhibitor, fluorescence; 10 µM): 11.1%
Cc1cc([N+](=O)[O-])ccc1NC(=O)c1ccc(Cl)cc1  inhibition (MAOA; enzyme activity, inhibitor; 1 µM, 20 min): 13%
Cc1ccc(Nc2nccc(N(C)c3ccc4c(C)n(C)nc4c3)n2)cc1S(N)(=O)=O  inhibition (Rps6ka1; enzyme activity, inhibitor; 0.3 µM): 27%
